UBC13 inh: blocks human UBC13 polyubiquitin chain formation. P61088. hit rate 0.47% among 330,000. TR-FRET. inhibition, % at 20 µM; in the data active means inhibition above about 45%, passing the limit was not always enough
Target sequence (P61088 whole entry, looked up): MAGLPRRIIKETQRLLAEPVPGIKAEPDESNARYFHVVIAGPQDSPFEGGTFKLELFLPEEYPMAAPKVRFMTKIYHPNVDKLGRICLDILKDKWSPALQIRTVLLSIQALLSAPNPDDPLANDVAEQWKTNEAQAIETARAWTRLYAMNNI
Apaf1 inhib: human Apaf-1 inhibition. O14727. reconstituted apoptosome caspase-3 activity, DEVD-Rh110 fluorescence. inhibition, % at 20 µM. hit rate 0.71% among 330,000. AID 489030; active means inhibition of at least 40% at 20 µM;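 further: plate controls were DMSO wells for no effect and DEVD-CHO caspase inhibitor wells for full effect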
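Material: reconstituted apoptosome with Apaf-1, cytochrome c, caspase-9, procaspase-3, dATP; medium: pH 7.5 Hepes buffer with CHAPS, BSA, DTT; also added: cytochrome c and DEVD-Rh110 substrate; timing: 30 min plus 50 min, RT; signal: Rh110 fluorescence intensity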
SENP6 block: blocks the human protease SENP6; Recombinant SENP6 catalytic domain, aminoluciferin luminescence; inhibition, % at 10 µM; hit rate 1.8% among 330,000;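 active means inhibition above about 50% at the single tested dose, limit read from the data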;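 further: plate controls were DMSO wells with enzyme for no effect and DMSO wells lacking enzyme for full effect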
Target sequence (Q9GZR1 628-1112 limits assumed): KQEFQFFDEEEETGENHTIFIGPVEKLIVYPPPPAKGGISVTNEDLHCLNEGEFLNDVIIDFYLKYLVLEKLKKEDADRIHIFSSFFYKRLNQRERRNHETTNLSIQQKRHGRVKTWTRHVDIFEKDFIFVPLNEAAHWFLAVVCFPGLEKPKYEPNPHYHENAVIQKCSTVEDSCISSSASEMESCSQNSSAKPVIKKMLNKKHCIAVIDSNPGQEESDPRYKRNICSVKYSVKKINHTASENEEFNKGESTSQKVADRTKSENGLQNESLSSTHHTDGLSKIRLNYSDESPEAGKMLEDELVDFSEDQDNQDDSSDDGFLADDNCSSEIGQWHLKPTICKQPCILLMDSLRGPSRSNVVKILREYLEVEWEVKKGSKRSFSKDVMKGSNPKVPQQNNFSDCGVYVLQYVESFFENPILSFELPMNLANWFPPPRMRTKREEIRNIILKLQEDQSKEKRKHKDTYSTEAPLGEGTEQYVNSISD
SENP7 block: blocks the human protease SENP7 | recombinant SENP7, Z-RLRGG-aminoluciferin luminescence, 40 min | AID 434973 | Q9BQF6 | hit rate 1.5% among 330,000 | inhibition, % at 5 µM;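 active means inhibition above about 50% at the single test dose, limit read from the data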;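 further: plate controls were DMSO with enzyme for no effect and no enzyme buffer wells for full effect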
SENP8 block-1: inhibitors of human SENP8 protease; Q96LD8; purified SENP8, Z-RLRGG-aminoluciferin cleavage, luminescence; inhibition, % at 10 µM; hit rate 1.2% among 330,000; in the data active means inhibition above about 50%
SENP8 block-2: blocks human SENP8 cleavage of Nedd8 substrate; Q96LD8; recombinant SENP8, Nedd8 substrate fluorescence; inhibition, % at 20 µM; hit rate 0.64% among 360,000; AID 602440; in the data active means inhibition mostly above about 40%, no sharp cut-off; inactive means mostly below about 27%
SENP8 confirm: human SENP8 inhibition, confirmed; shares compounds with SENP7 block; Recombinant SENP8, Z-RLRGG-aminoluciferin luminescence, 60 min; inhibition, % at 12.5 µM; hit rate 40% among 6,200; AID 488912;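 active means mean inhibition across replicates above about 50%, limit read from the data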
SENP6 confirm: confirmation of human SENP6 protease inhibitors; shares compounds with SENP7 block; recombinant SENP6, Z-RLRGG-aminoluciferin luminescence; inhibition, % at 12.5 µM; hit rate 58% among 6,200
SENP7 conf: human SENP7 inhibition, confirmed | shares compounds with SENP7 block | hit rate 69% among 6,200 | AID 488917 | inhibition, % at 12.5 µM | recombinant SENP7, Z-RLRGG-aminoluciferin luminescence, 40 min
Casp3 SENP sel: selectivity test for SENP inhibitors: human caspase-3 inhibition; shares compounds with SENP7 block; purified caspase-3, Z-DEVD-aminoluciferin luminescence, 60 min; inhibition, % at 12.5 µM; hit rate 60% among 6,200; AID 488918;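 active means mean inhibition above about 50%, limit read from the data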;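 further: plate controls were enzyme with DMSO for no effect and wells without caspase-3 for full effect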
SENP luc ctr: interferes with luciferase luminescence in SENP counter-screen. shares compounds with SENP7 block. Pre-incubated SENP8/Z-RLRGG-aminoluciferin, luciferase luminescence interference. inhibition, % at 12.5 µM. hit rate 39% among 6,200;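 active means mean inhibition above about 50% when retested at one dose, limit read from the data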;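 further: plate controls were DMSO wells with completed reaction for no effect and substrate without enzyme for full effect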
* hit, by the source's call; . = no result given. Shown are actives, neighbours in structure and some others; about 3% of the full set was active somewhere.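 How the source made its calls, unless noted: active means mean inhibition above about 50% in the one-dose retest (limit read from the data); inactive means the rest.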

SMILES	UBC13 inh	Apaf1 inhib	SENP6 block	SENP7 block	SENP8 block-1	SENP8 block-2	SENP8 confirm	SENP6 confirm	SENP7 conf	Casp3 SENP sel	SENP luc ctr
COc1ccc(CNS(=O)(=O)c2ccc3c(c2)NC(=O)CS3)cc1	-3	5	13	0	-4	4	.	.	.	.	.
C=CCN=c1scc(-c2ccc(F)cc2)n1/N=C/c1ccccn1	-6	14	-8	-5	-8	-12	.	.	.	.	.
Cc1ccc(NC(=O)c2ccco2)cc1C	-8	3	67*	65*	32	21	50*	48	80*	73*	52*
Cc1nonc1CN(C)C(=O)CC1C(=O)NCCN1Cc1cccc(C(F)(F)F)c1 (centres undefined)	6	2	-8	2	8	-38	.	.	.	.	.
Cc1ccnc(NS(=O)(=O)c2ccc(NC(=O)c3cccc(Cl)c3)cc2)n1	.	.	.	.	.	7	.	.	.	.	.
Cc1ccc(C(=O)/C=C/Nc2ccc3c(c2)OCO3)cc1	-18	5	38	60*	-4	-30	15	15	26	23	6
O=C(CCNS(=O)(=O)c1ccc(OC(F)(F)F)cc1)Nc1cccc(S(=O)(=O)N2CCCC2)c1	.	.	.	.	.	21	.	.	.	.	.
CC(C)c1cc(C(=O)OCC(=O)NC2CCS(=O)(=O)C2)c(O)c(C(C)C)c1 (centres undefined)	.	.	.	.	.	-20	.	.	.	.	.
O=C(O)c1cccc(COc2cccc3ccccc23)c1	-11	2	97*	96*	97*	17	98*	100*	103*	84*	99*
C[C@H]1CN([C@@H](C)CO)C(=O)CCCn2cc(nn2)CO[C@@H]1CN(C)C(=O)c1ccncc1	.	.	.	.	.	11	.	.	.	.	.
CN(c1ccccc1)c1ccc(/C=N/N2CCOCC2)cc1	2	-3	52*	31	34	-21	44	43	79*	49	31
Cc1nc2ccccc2c(=O)n1NC(=O)COc1ccccc1	-5	-11	-9	57*	-7	6	9	6	13	7	5
Cc1ccc(C(=O)n2c(N)nc3ccccc32)cc1	12	9	86*	97*	91*	-30	90*	95*	101*	96*	66*
O=C(O)c1cccc(Nc2ncnc3sccc23)c1	0	0	91*	86*	80*	-19	92*	91*	100*	64*	88*
Cc1csc2c(N3CCN(C(=O)NC(C)(C)C)CC3)ncnc12	9	-11	-43	7	1	19	.	.	.	.	.
Cc1cccc2c1-c1sc(C(=O)Nc3nccs3)cc1CO2	34	10	40	67*	-1	-399	8	12	20	13	10
CN(C)CCNC(=O)/C(=C/c1ccc(-c2cccc([N+](=O)[O-])c2)o1)NC(=O)c1ccccc1	14	5	0	11	6	16	.	.	.	.	.
Cc1ccccc1C(=O)O/N=C(\N)Cc1cccs1	-3	-11	51*	61*	35	6	52*	49	81*	76*	55*
Cc1ccc(C(=O)Nc2ccccc2C(=O)N2CCOCC2)cc1[N+](=O)[O-]	0	10	15	10	15	5	.	.	.	.	.
CCc1ccc(/C=N\NC(=O)c2ccc(Br)o2)s1	1	-3	55*	31	15	-26	41	37	76*	67*	54*
c1ccc(-c2ccc(-c3nc(-c4ccccn4)no3)cc2)cc1	4	28	98*	98*	97*	-32	-24	74*	81*	97*	17
COC(=O)c1ccc(COn2nnc3ccccc32)cc1	6	-3	56*	52*	37	13	34	32	76*	70*	34
Cc1cc(Cl)ccc1NC(=S)NCC(O)c1ccccc1 (centres undefined)	-8	-3	1	14	-10	8	.	.	.	.	.
CCCC(=O)N1CCCC1(C)C(=O)NCCc1ccccn1 (centres undefined)	.	.	.	.	.	-1	.	.	.	.	.
Cc1cccc(NC(=S)c2nc3ccccc3s2)c1	-10	9	65*	90*	84*	26	62*	83*	90*	74*	26
SMILES	UBC13 inh	Apaf1 inhib	SENP6 block	SENP7 block	SENP8 block-1	SENP8 block-2	SENP8 confirm	SENP6 confirm	SENP7 conf	Casp3 SENP sel	SENP luc ctr
O=C1C(=C2SCCCS2)CC/C1=C\c1ccc(F)cc1	-14	13	95*	99*	96*	22	47	68*	63*	84*	12
COc1ccc(N(CC(=O)NCCSC2CCCCC2)S(=O)(=O)c2ccccc2)cc1OC	-8	5	0	11	-5	5	.	.	.	.	.
COc1nc(C)ccc1-c1noc(-c2ccco2)n1	5	-20	70*	61*	41	2	51*	57*	85*	69*	28
O=C1c2ccccc2C(=O)C1c1ccncc1	-26	-1	80*	58*	64*	41*	76*	71*	92*	91*	79*
O=C(Oc1ccc[nH]c1=O)c1ccccc1	.	.	.	.	.	13	.	.	.	.	.
c1ccc(Nc2nc(-c3ccccn3)cs2)cc1	-15	11	-3	60*	38	-16	60*	61*	88*	54*	76*
COc1cccc(CNC(=O)CCc2nc3cc(S(=O)(=O)N4CCOCC4)ccc3n2C)c1	0	-2	-6	7	6	-2	.	.	.	.	.
Nc1cccnc1Sc1cccc(Cl)c1	-25	76*	61*	41	31	-32	10	2	-2	-5	-4
COc1ccc(OC)c(S(=O)(=O)N2CCC(C(=O)NC3CCCC3)CC2)c1	7	4	-19	10	0	4	.	.	.	.	.
O=C(Nc1ccc(Cl)c(Cl)c1)Nc1ccccc1O	-7	19	-3	97*	98*	5	98*	100*	104*	90*	98*
CCOCC(=O)Nc1nc2ccc(S(C)(=O)=O)cc2s1	2	5	-2	4	2	17	.	.	.	.	.

Screening data: PubChem, Sanford-Burnham Center for Chemical Genomics
